Source: PubChem
The list is not random: actives were taken first. Their share in the collection is about 4.5%.
STAT1 activator = STAT1 signaling activation | NIH 3T3 STAT1-luciferase reporter, IFN-gamma, luminescence; 100% = IFN-gamma alone, no compound | 200,000 compounds, 2.6% hits | activation (% of control), % at 5.5 µM;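 active means activation above the screen-wide mean activation plus 3 SD, cut at about 130% in these data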
NF-kB expr up = compounds increasing NF-kB expression in human neuronal cells | NF-kB reporter expression; stronger effect = higher value | fold change at 12.5 µM | 190,000 compounds, 1.6% hits | AID 1239; in the data active means fold change above about 3.3
APP 5'UTR act = activates APP 5'UTR luciferase reporter. SH-SY5Y APP 5'UTR luciferase reporter, luminescence; zero percent = DMSO vehicle wells. activation, % at 2 µM. 190,000 compounds, 1% hits. AID 1276;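 active means activation above a set limit, based on mean plus 3 SD of controls, cut at about 140% in these data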
PERK inh = human PERK inhibition, primary cell-based screen; 220,000 compounds, 0.17% hits; CHO PERK-DD fusion, SEAP luminescence translation reporter; Q9NZJ5; inhibition, % at 5.6 µM;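 active means inhibition above the mean inhibition of all tested compounds plus 3 SD, set separately per screening campaign, cut at about 2.9% in these data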;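 further: PERK kinase domain activated by AP20187 dimerizer at 100 nM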
AHR act = human AHR activation; AHR-responsive luciferase reporter cells, luminescence; activation, % at 5 µM; 320,000 compounds, 2.5% hits; AID 2796; in the data active means activation above about 47%
Target sequence (P35869 whole entry, looked up): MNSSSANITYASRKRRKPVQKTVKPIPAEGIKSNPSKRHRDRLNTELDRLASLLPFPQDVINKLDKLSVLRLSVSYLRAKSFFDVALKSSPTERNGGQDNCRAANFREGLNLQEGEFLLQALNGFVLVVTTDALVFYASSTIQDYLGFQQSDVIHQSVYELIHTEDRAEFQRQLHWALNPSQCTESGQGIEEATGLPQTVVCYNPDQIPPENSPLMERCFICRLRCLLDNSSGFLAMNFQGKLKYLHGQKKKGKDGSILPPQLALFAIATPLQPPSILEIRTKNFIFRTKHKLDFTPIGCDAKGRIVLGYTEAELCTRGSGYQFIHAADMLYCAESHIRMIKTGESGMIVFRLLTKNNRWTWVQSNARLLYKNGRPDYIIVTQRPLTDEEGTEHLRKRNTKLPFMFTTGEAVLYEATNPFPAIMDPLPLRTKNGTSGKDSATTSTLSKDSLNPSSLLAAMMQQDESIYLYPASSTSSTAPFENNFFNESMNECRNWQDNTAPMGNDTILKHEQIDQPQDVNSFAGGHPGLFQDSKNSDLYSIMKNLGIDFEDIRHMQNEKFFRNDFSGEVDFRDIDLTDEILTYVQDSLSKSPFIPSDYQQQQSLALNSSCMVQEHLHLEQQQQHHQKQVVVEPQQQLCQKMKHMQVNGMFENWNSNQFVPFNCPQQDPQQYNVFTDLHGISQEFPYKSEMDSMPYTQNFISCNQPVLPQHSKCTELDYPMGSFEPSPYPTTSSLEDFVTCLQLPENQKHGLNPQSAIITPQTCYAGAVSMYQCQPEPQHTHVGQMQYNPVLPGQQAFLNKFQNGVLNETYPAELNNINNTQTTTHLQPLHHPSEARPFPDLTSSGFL
Mdm2 ligase inh = Mdm2 E3 ligase (human) inhibition; cell-based MDM2 ubiquitination luciferase reporter, 2 h; 0 = plate control, 100 = twice control, blank-subtracted; signal enhancement, % at 5 µM; 210,000 compounds, 0.11% hits; AID 1230;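 active means signal enhancement of 30% or more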;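 further: luminescence tracks abundance of the self-degrading MDM2-luciferase fusion protein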
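Assay system: mammalian cells stably expressing self-ubiquitinating, self-degrading MDM2 E3–luciferase fusion. Quantity: 2000 cells in each well. Medium: DMEM culture medium. Compound dosing: single-point 5 µM. Timing: cell settling 4 h, compound treatment 2 h, both 37 °C. Technique: luciferase luminescence. Read-out basis: percent signal gain over controls, blank-subtracted. Benchmarks: plate controls and plate blanks.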
Numbers stand for hits; n = inactive; x = no result shown.

SMILES | STAT1 activator | NF-kB expr up | APP 5'UTR act | PERK inh | AHR act | Mdm2 ligase inh
COc1ccc(/C=C2\SC(=O)N(CCNC(=O)Cn3cnnn3)C2=O)cc1 | 138 | 3.7 | n | n | n | n
O=C(CSc1nc2[nH]ncc2c(=O)[nH]1)NCCc1ccccc1 | n | n | n | n | 78 | n
O=C(Nc1ccc(Cl)cc1)OCc1ccccn1 | 143.8 | n | n | n | n | x
CS(=O)(=O)c1ccc(Cl)c(NC(=O)Cc2c(F)cccc2Cl)c1 | n | n | n | n | n | n
CCC(CC)NC(=O)c1nn(Cc2ccccc2)c(=O)c2ccccc12 | x | x | x | x | n | x
COc1ccc(/C=C(\NC(=O)c2ccc(C)cc2)C(=O)NCCCn2ccnc2)cc1OC | x | x | x | x | n | x
Cc1ccc2oc(-c3cccc(NC(=O)/C=C/c4cccc([N+](=O)[O-])c4)c3C)nc2c1 | 136.1 | n | n | n | n | n
Cc1ccc(C)c(S(=O)(=O)N2CCN(C(=O)C3CC3C)CC2)c1 (stereo unspecified) | x | x | x | x | n | x
C[n+]1cc[nH]c1SCC(=O)c1ccccc1 | n | n | n | n | n | n
C[C@H](CO)N1C[C@H](C)[C@@H](CN(C)C)Oc2c(NS(=O)(=O)c3ccc(F)cc3)cccc2C1=O | x | x | x | x | n | x
COc1ccc(-c2nnc(SC(C)C(=O)Nc3cccc(Cl)c3)o2)cc1 (stereo unspecified) | n | 5.57 | 219.0 | n | n | n
Cc1ccccc1N=CC1=C(O)c2ccccc2C1=O | n | n | 140.3 | n | n | n
Cc1[nH]n(-c2cccc(Cl)c2)c(=O)c1C=NC12CN3CN(CN(C3)C1)C2 | n | n | n | n | n | n
CCCC(=O)Nc1nc2ccc(OC)cc2s1 | 144 | n | n | n | n | n
CCOc1ccc(S(=O)(=O)N2CCCC(C(=O)NC3CC3)C2)cc1Cl (stereo unspecified) | x | x | x | x | n | x
O=C(Nc1ccc(SC(F)F)cc1)c1ccc(F)cc1 | 137 | 4.7 | n | n | n | n
Cc1cccc(NC(=S)Nc2ccccn2)c1 | x | x | x | n | 58 | n
Cc1csc(N2CCCC2=O)n1 | n | n | n | n | n | n
COc1cccc(-c2cc3nc4c(c(NCC(C)(C)CN(C)C)n3n2)CCCC4)c1 | 140 | n | n | n | n | n
CCc1noc(C)c1C(=O)N1CC(C)SC1=Nc1ccc(Cl)cc1 (stereo unspecified) | x | x | x | x | n | x
COc1ccc(-c2cc(C(=O)NCC3CCCO3)c3cc(C)ccc3n2)cc1 (stereo unspecified) | 133 | n | n | n | n | n
Cc1ccc(-n2c(C)nnc2SCC(=O)N2CCc3ccccc3C2)cc1 | n | n | n | n | n | n
CCc1cccc(NS(=O)(=O)c2ccc3c(c2)N(C)CCO3)c1 | x | x | x | x | n | x
c1csc(-c2cn3ccc4ccccc4c3n2)c1 | 143.7 | 4.68 | n | n | 57.2 | n
C=CCNC(=O)Nc1ccc(F)cc1F | n | n | n | 3.4 | n | n
SMILES | STAT1 activator | NF-kB expr up | APP 5'UTR act | PERK inh | AHR act | Mdm2 ligase inh
CCn1nc(C)cc1-c1n[nH]c(=S)n1N | n | n | n | n | n | n
CCC(C)(C)n1nnnc1CN1CCC(c2nc3ccc(C)cc3[nH]2)CC1 | n | n | n | n | n | n
Cc1ccc(-c2noc(CSc3ccccc3)n2)cc1 | n | 4.4 | 170 | n | n | n
CCOCC(=O)Nc1c(C(=O)Nc2ccccc2OC)oc2ccccc12 | n | n | n | n | 73.0 | n
CC1CCCN(C(C(=O)Nc2ccc3c(c2)OCO3)c2ccccc2)C1 (stereo unspecified) | x | n | n | x | 47 | n
CN(C)CC(CCC(CN(C)C)C(=O)c1ccccc1)C(=O)c1ccccc1 (stereo unspecified) | x | x | x | n | x | n
O=C(Nc1nc2c(s1)CCCC2)c1cccs1 | 146 | 5.7 | 198 | n | 59 | n
Cc1cc(C)n(-c2ccc(C(=O)N3CCN(S(=O)(=O)c4ccc(Cl)cc4)CC3)cc2)n1 | x | x | x | x | n | x
COc1cc2ccccc2cc1C(=O)NC1CCCC1 | x | x | x | x | 77.4 | x
O=C(CSc1cccc[n+]1[O-])CSc1cccc[n+]1[O-] | n | 4.86 | n | n | n | n
CCOC(=O)N1CCN(C(=S)NC(=O)/C=C/c2ccc(C)cc2)CC1 | x | x | x | x | n | x
O=[N+]([O-])c1cccc(-c2ccc(/C=N/NC(=S)Nc3cccc(F)c3)o2)c1 | x | x | x | n | 49 | n
O=C(Nc1cccc(F)c1)Nc1ccccn1 | 148 | n | n | n | n | n
Cc1ccc([N+](=O)[O-])cc1NC(=O)c1ccc(C(C)(C)C)cc1 | n | n | n | n | 71.2 | n
Cc1cc(C)c(-c2cc(NC(=O)COC(=O)c3ccc(CO)cc3)n(-c3ccccc3)n2)cc1C | n | n | n | n | n | n
CCC(=O)Nc1c(C(=O)Nc2cccc(OC)c2)oc2ccccc12 | n | n | n | n | 63.1 | n
